Source: PubChem
Pf gametocyte – P. falciparum stage V gametocyte viability inhibition. P. falciparum stage V gametocytes, ATP luminescence, 24 h. inhibition, % at 10.9 µM. actives 0.065% (n = 150,000). AID 743093;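 active = inhibition above the mean plus 3 SD of compounds within the control limits, set per campaign, cut at about 38% in these data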
bCat nuc transl – modulators of beta-catenin nuclear translocation. nuclear translocation activity, % at 5 µM. actives 0.3% (n = 190,000). HeLa beta-catenin nuclear translocation, immunofluorescence imaging;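 active = nuclear translocation activity above 50% at 5 µM, with a well cell count of 50 or more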;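 also: per-cell ratio of nuclear to cytoplasmic median beta-catenin stain intensity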
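Test system: human HeLa cell line; Doses: 5 µM primary, 0.02–20 µM confirmation; Incubation: 24 h compound exposure, 37°C; Detection: beta-catenin immunofluorescence imaging with DAPI; Read-out: beta-catenin nuclear/cytoplasmic ratio, % activation.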
MT stabilize HCS – microtubule stabilizers in HeLa cells; HeLa tubulin immunostaining HCS, 24 h; share of cells brighter than vehicle mean+2SD; actives 0.83% (n = 200,000); % tubulin-high responders, % at 10 µM;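 active = plate Z-score above 3 for both tubulin-high and condensed-nucleus cell shares, with cell loss under 80%, at 10 µM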;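 also: anti alpha tubulin signal scored within the nucleus-defined area of each cell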
KCC2 mod – KCC2 (human) Cl- transport modulation. Q9H2X9. KCC2 cells, thallium flux FluoZin-2 fluorescence. B-score of Tl+ flux slope (higher = more flux/activation; lower = inhibition) at 10 µM. actives 2.2% (n = 190,000);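 active = thallium flux slope and its plate-corrected score both differing from the plate sample mean at a set confidence after two filtering rounds, in either direction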;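 also: slope of fluorescence scaled to starting intensity during 10 to 20 s after thallium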
WT yeast gro inh – growth inhibition of WT yeast, mitochondrial fusion screen; mitochondrial fusion phenotypic screen, WT strain; inhibition, % at 10 µM; actives 2.1% (n = 190,000); AID 1362; in the data active = inhibition above about 58%; tested in S. cerevisiae
Hits are given with their value; – = inactive; · = no result given. A selection: hits, their analogues and other compounds. The true share with any hit is near 4%.

SMILES | Pf gametocyte | bCat nuc transl | MT stabilize HCS | KCC2 mod | WT yeast gro inh
Cc1ccc(-c2csc(N(CC3CCCO3)C(=O)c3ccco3)n2)cc1 (stereo unspecified) | – | – | – | – | 69
COc1ccc(NC(=O)CNc2cccc(C#N)c2)cc1Cl | · | – | – | · | 71.2
CCN(CCCCCN(C)C)Cc1cc2ccccc2o1 | – | – | – | – | –
COc1ccc(CCn2c(C)nc3c(c(=O)c4ccccc4n3C)c2=O)cc1 | – | – | – | – | –
COc1ccc(C(=O)NCCSc2ccccc2)cc1OC | – | – | – | – | –
C/C(=N\NC(=O)c1cccc(F)c1)c1ccc(Br)s1 | · | – | 34 | · | –
Cc1ccccc1OCC(=O)N(Cc1nc(-c2ccccc2)no1)C(C)C | · | · | – | – | –
Cc1ccc(-n2c(N)c(C#N)c(-c3ccccc3)c(C#N)c2=O)cc1 | – | – | – | – | 69.7
CC(C)c1nc(N2CCCC2)c(C#N)c2c1CCCC2 | · | · | – | – | 70
C/C=C(\C)CN1CCCC(CO)(Cc2ccccc2)C1 (stereo unspecified) | – | – | – | – | –
COc1ccc(CCN2C(=O)NC(NC(=O)CCc3ccccc3)(C(F)(F)F)C2=O)cc1OC (stereo unspecified) | – | – | – | – | –
COc1cc2c(cc1OC)CN(c1ccc([N+](=O)[O-])cc1Cl)CC2 | · | – | – | · | –
CCOC(=O)c1cc(CC)sc1NC(=O)c1cc([N+](=O)[O-])ccc1N1CCOCC1 | – | 59.3 | – | · | –
Cc1ccc(Nc2nnc(SC(C)C(=O)Nc3c(C)n(C)n(-c4ccccc4)c3=O)s2)cc1 (stereo unspecified) | – | – | – | – | –
O=C(COc1ccc(-c2ccccc2)cc1)N/N=C/c1cc(O)ccc1Br | – | – | – | – | 96
O=[N+]([O-])c1cccc(-c2cc3cccc[n+]3cc2-c2cccc([N+](=O)[O-])c2)c1 | – | · | – | – | –
O=c1c2c3c(sc2[nH]c(=S)n1Cc1ccco1)CCC3 | – | – | · | 78 | ·
Cc1c(-c2cccs2)[n+](=O)c2c(n1[O-])CCCC2 | – | – | – | – | –
CC1C/C(=N\NC(=S)NC(C)C)CC(C)(C)C1 (stereo unspecified) | · | – | – | · | 65
O=C(OCn1ncc(Br)c(Br)c1=O)c1ccccc1Cl | · | – | – | · | –
CCCCCc1nc2ccccc2c(=O)n1NC(=O)c1c(O)c2cccc3c2n(c1=O)CCC3 | · | · | – | – | ·
CC(NC(=O)CCc1nnc(CCCc2ccccc2)o1)c1ccccc1 (stereo unspecified) | 50.0 | – | – | – | –
COC(=O)c1c(NC(=O)c2ccccc2C(=O)O)sc2c1CCC2 | – | · | · | · | ·
CCOc1ccc(NC(=O)NC(=O)N(C(C)C)S(C)(=O)=O)cc1 | – | – | – | – | –
O=C(/C=C/c1ccco1)NC(=S)Nc1nc(-c2ccc3ccccc3c2)cs1 | – | – | – | – | –
SMILES | Pf gametocyte | bCat nuc transl | MT stabilize HCS | KCC2 mod | WT yeast gro inh
O=C(C/C=N\O)Nc1ccc(Oc2ccccc2)cc1 | – | – | – | – | –
Cc1cccc(/C=N\NC(=O)c2ccccc2-n2cccc2)c1 | – | – | – | – | –
Cc1ccc(NC(=O)C(=O)Nc2ccccn2)cc1 | – | – | – | – | –
COc1cc(NC(=S)NC(=O)c2c(OC)cccc2OC)ccc1NC(=O)c1cccs1 | · | – | 21 | – | –
COc1ccc(CNCC(O)(c2ccccc2)c2ccc(Cl)cc2)cc1 (stereo unspecified) | – | – | – | – | –
Cc1ccc(/C=C/c2ccc(=O)n(Cc3ccccc3Cl)n2)cc1 | – | – | – | · | 61.5
CCN(CC)C(=S)SCC(=O)Nc1nc(=O)c2ccccc2s1 | – | – | – | 16 | –
COc1ccc(C(=O)NNC(=S)NC(=O)c2ccc(OC)cc2)cc1 | – | · | · | · | ·
Cc1ccc(Cl)cc1N1CCN(C(CC(C)C)c2nnnn2CC2CCCO2)CC1 (stereo unspecified) | – | – | – | – | –
COc1ccc(S(=O)(=O)N(CC(=O)NC2CC2)c2ccc(C)cc2)cc1 | – | – | – | – | –
O=C(C1=C[C@H](C2CCCCC2)C[C@H](OCc2ccc(CO)cc2)O1)N1CCN(Cc2ccc3c(c2)OCO3)CC1 | · | – | – | – | 70
Cc1ccccc1CC1(CO)CCCN(C(=O)c2ccc3ncccc3c2)C1 (stereo unspecified) | – | – | – | – | –
Cc1cccc(C)c1NC(=O)CN1C(=O)NC(C)(CCc2ccccc2)C1=O (stereo unspecified) | – | – | – | – | –
COc1cc(C(=O)NCCOc2cccc3cccnc23)cc(OC)c1OC | · | – | 40 | – | –
COC(=O)C(NC(=O)c1ccccc1)(Nc1cc(C)cc(C)n1)C(F)(F)F (stereo unspecified) | · | – | – | – | –
O=C(/C=C/c1ccc(F)cc1)Nc1cc(S(=O)(=O)N2CCOCC2)ccc1N1CCCC1 | · | – | – | – | –
CN1CCN(c2ccc([N+](=O)[O-])cc2C(=O)c2ccc(Cl)cc2)CC1 | – | 185 | 43 | · | –
COc1ccc2c(ccn2S(=O)(=O)c2ccccc2)c1 | – | · | · | · | ·
CCn1c(Cn2nnc(-c3ccccc3)n2)nnc1SCc1ccc(Cl)c(Cl)c1 | – | – | – | – | 79
CCOc1cccc(-c2nn(-c3ccccc3)cc2/C=C(/C#N)C(=O)NCCCn2ccnc2)c1 | · | – | – | – | 59.7
CCCCn1nnc(NC(=S)NC(=O)c2ccc(-c3cccc(Cl)c3Cl)o2)n1 | · | – | – | 34 | 78
COc1ccc(C(=O)O/N=C(\N)Cc2ccc(Cl)c(Cl)c2)cc1OC | · | – | – | – | 94
Cc1sc(NC(=O)CSc2nnnn2C2CCCCC2)c(C#N)c1C | · | – | – | · | 74.6
Cc1cc(N2CCN(Cc3cn(C)nc3-c3cccc(Cl)c3)CC2)cc(C)n1 | – | 73 | – | – | –
Cn1c(O)c(N=NC(=O)c2cccc(S(=O)(=O)N3CCCCC3)c2)c2ccccc21 | – | – | – | – | –
SMILES | Pf gametocyte | bCat nuc transl | MT stabilize HCS | KCC2 mod | WT yeast gro inh
CCn1c(-c2cc(-c3cc(C)ccc3C)nc3ccccc23)n[nH]c1=S | · | – | – | – | –
Cc1cc2nnn(-c3nnc(-c4ccccc4)c4ccccc34)c2cc1C | – | – | – | – | –
COc1cccc(C2=NOC(C(=O)NCc3ccco3)C2)c1 (stereo unspecified) | · | · | – | · | –
c1ccc(OCCn2cnc3ccccc32)cc1 | · | – | – | · | –
c1ccc(-c2cc3ccccc3nc2N2CCCC2)cc1 | – | – | – | · | –
S=C(N/N=C/c1ccc(Br)cc1)N1CCCCC1 | – | · | · | · | ·
Cc1cc(C)cc(OCCCOc2cccc3cccnc23)c1 | – | – | – | – | 66
C#CC[N+](C)(C)CCCCCCCCCCCC | · | – | – | – | 78.2
C/C(=N\NC(=O)c1ccccc1O)c1ccc(Br)s1 | · | – | – | 11 | 66
c1ccc(-c2nc3ccccn3c2NC2CCCC2)nc1 | – | – | – | – | 68
CCOC(=O)c1sc(N)c(C(=O)Nc2ccccc2OC)c1C | – | 80 | 22 | – | –
C[C@]1(C(=O)NCCCNc2ncc(C(F)(F)F)cc2Cl)C=C[C@@H](Cc2ccccc2)N1C(=O)c1ccccc1 | · | · | – | – | 75
CN(c1nc2nonc2nc1NC1CC1)C1CCOC1 (stereo unspecified) | – | – | – | – | –
CCNc1nc(NCC)nc(SCCOC(=O)COc2ccc(Cl)cc2Cl)n1 | – | – | – | – | 77
CN1/C(=C\C=C(/C#N)C(=O)Nc2ccccc2F)C(C)(C)c2ccccc21 | – | – | – | – | –
